Measurements published in ChEMBL document CHEMBL4052682, “Exploitation of Conformational Dynamics in Imparting Selective Inhibition for Related Matrix Metalloproteinases” (ACS Med Chem Lett, 2017).
Active and inactive are the calls of the source. The calls are words filed in the database; no cut-off is given here.

Key:
Collagenase 3 [1] = target: T1, Collagenase 3 (Homo sapiens, UniProt P45452); test: Inhibition of human recombinant MMP-13 catalytic domain (104 to 274 residues) expressed in Escherichia coli using fluorogenic Mca-KPLGL-Dpa-AR-NH2 as substrate at 10 uM by fluorescence spectrophotometric analysis relative to control
How it was run: (§1)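 Single-concentration screen: compounds were incubated at 10 μM with each MMP and its substrate, and percent inhibition was measured.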

Neutrophil collagenase [2] = target: T2, Neutrophil collagenase (Homo sapiens, UniProt P22894); test: (§2) Inhibition of human recombinant MMP-8 catalytic domain (99 to 269 residues) expressed in Escherichia coli using fluorogenic Mca-KPLGL-Dpa-AR-NH2 as substrate at 10 uM by fluorescence spectrophotometric analysis relative to control; details: 10 µM
Neutrophil collagenase [3] = target: T2, Neutrophil collagenase; test: Inhibition of human recombinant MMP-8 catalytic domain (99 to 269 residues) expressed in Escherichia coli using fluorogenic Mca-KPLGL-Dpa-AR-NH2 as substrate by fluorescence spectrophotometric analysis
How it was run: (§3)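 Ki was determined only for compounds giving more than 50% inhibition in the 10 μM enzyme–substrate screen.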

[4] = target: Matrix metalloproteinase-14 (Homo sapiens) (UniProt P50281); test: Inhibition of human recombinant MMP-14 catalytic domain ([…]) using fluorogenic MOCAc-Pro-Leu-Gly-Leu-A2pr(Dnp)-Ala-Arg-NH2 as substrate at 50 uM by fluorescence spectrophotometric analysis relative to control
Collagenase 3 [5] = target: T1, Collagenase 3; test: Inhibition of human recombinant MMP-13 catalytic domain (104 to 274 residues) expressed in Escherichia coli using fluorogenic Mca-KPLGL-Dpa-AR-NH2 as substrate by fluorescence spectrophotometric analysis; how it was run: as §3
[6] = target: T3, Matrilysin (Homo sapiens) (UniProt P09237); test: Inhibition of human recombinant active MMP-7 expressed in Escherichia coli using fluorogenic MOCAc-Pro-Leu-Gly-Leu-A2pr(Dnp)-Ala-Arg-NH2 as substrate at 10 uM by fluorescence spectrophotometric analysis; how it was run: as §1
T3 sequence (whole entry): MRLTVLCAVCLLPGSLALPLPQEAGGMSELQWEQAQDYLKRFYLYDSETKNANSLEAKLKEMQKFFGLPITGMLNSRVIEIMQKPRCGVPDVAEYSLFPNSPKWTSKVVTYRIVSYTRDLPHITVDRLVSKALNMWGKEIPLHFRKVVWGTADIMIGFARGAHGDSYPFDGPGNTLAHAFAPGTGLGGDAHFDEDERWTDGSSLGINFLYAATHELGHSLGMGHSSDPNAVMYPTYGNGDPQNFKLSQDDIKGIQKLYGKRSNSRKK

[7] = target: Matrix metalloproteinase-9 (Homo sapiens) (UniProt P14780); test: Inhibition of human recombinant MMP-9 catalytic domain (107 to 449 residues) expressed in Escherichia coli using fluorogenic MOCAc-Pro-Leu-Gly-Leu-A2pr(Dnp)-Ala-Arg-NH2 as substrate at 10 uM by fluorescence spectrophotometric analysis; how it was run: as §1
[8] = target: T4, Interstitial collagenase (Homo sapiens) (UniProt P03956); test: Inhibition of human recombinant MMP-1 catalytic domain (100 to 268 residues) expressed in Escherichia coli using fluorogenic Mca-KPLGL-Dpa-AR-NH2 as substrate at 10 uM by fluorescence spectrophotometric analysis; how it was run: as §1
T4 sequence (whole entry): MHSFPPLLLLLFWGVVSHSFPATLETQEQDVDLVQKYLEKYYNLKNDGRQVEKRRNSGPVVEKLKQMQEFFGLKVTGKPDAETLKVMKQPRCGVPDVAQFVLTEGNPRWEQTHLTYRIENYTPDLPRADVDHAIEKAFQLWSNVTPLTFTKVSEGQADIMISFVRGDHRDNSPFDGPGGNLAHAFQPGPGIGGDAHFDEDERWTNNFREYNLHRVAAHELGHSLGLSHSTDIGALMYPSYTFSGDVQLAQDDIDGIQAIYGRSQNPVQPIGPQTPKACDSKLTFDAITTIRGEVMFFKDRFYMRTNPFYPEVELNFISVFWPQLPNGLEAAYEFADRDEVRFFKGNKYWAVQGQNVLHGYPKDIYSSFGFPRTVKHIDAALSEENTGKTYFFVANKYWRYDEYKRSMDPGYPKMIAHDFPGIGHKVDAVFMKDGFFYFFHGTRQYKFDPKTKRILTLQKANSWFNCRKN

[9] = target: Stromelysin-1 (Homo sapiens) (UniProt P08254); test: Inhibition of human recombinant MMP-3 catalytic domain expressed in Escherichia coli using fluorogenic MOCAc-Arg-Pro-Lys-Pro-Val-Glu-Nva-Trp-Arg-Lys(Dnp)-NH2 as substrate at 10 uM by fluorescence spectrophotometric analysis; how it was run: as §1
[10] = target: 72 kDa type IV collagenase (Homo sapiens) (UniProt P08253); test: Inhibition of human recombinant full length active MMP-2 expressed in mouse cells using fluorogenic MOCAc-Pro-Leu-Gly-Leu-A2pr(Dnp)-Ala-Arg-NH2 as substrate at 10 uM by fluorescence spectrophotometric analysis; type: biochemical; how it was run: as §1
[11] = target: Matrix metalloproteinase-14 (Homo sapiens) (UniProt P50281); test: Inhibition of human recombinant MMP-14 catalytic domain (89 to 265 residues) expressed in Escherichia coli using fluorogenic MOCAc-Pro-Leu-Gly-Leu-A2pr(Dnp)-Ala-Arg-NH2 as substrate at 10 uM by fluorescence spectrophotometric analysis; how it was run: as §1
[12] = target: MMP-8 (neutrophil collagenase) (Homo sapiens, UniProt P22894); test: as §2; details: probe Mca-KPLGL-Dpa-AR-NH2 (fluorogenic)
[13] = target: Matrix metalloproteinase-14 (Homo sapiens) (UniProt P50281); test: Inhibition of human recombinant MMP-14 catalytic domain ([…]) using fluorogenic MOCAc-Pro-Leu-Gly-Leu-A2pr(Dnp)-Ala-Arg-NH2 as substrate at 10 uM by fluorescence spectrophotometric analysis relative to control; how it was run: as §1
[14] = AUC (0 to infinity) in CD-1 mouse at 1 mg/kg, iv administered as single dose by UPLC analysis; type: ADME, organism-based; design: dose 1 mg/kg, time infinity, route intravenous; details: in vivo
How it was run: (§4)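 Mouse pharmacokinetics after a single 1 mg/kg intravenous dose. Three mice were sampled per time point and plasma concentration–time curves were built. Plasma levels were read at 2 min and at 24 h. AUC0-∞, clearance (also expressed as a percentage of hepatic blood flow), volume of distribution and elimination half-life were derived from the curves.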

Mus musculus [15] = test: Clearance in CD-1 mouse at 1 mg/kg, iv administered as single dose by UPLC analysis relative to hepatic blood flow; type: ADME, organism-based; details: in vivo; how it was run: as §4
[16] = Plasma concentration in CD-1 mouse at 1 mg/kg, iv administered as single dose after 24 hrs by UPLC analysis; type: ADME, organism-based; how it was run: as §4
[17] = AUC (0 to infinity) in CD-1 mouse at 10 mg/kg, po by UPLC analysis; type: ADME, organism-based; design: dose 10 mg/kg, time infinity, route oral; details: in vivo
[18] = Cmax in CD-1 mouse at 10 mg/kg, po after 6 hrs by UPLC analysis; type: ADME, organism-based; design: dose 10 mg/kg, route oral; details: in vivo
How it was run: (§5)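 Mouse pharmacokinetics after a single 10 mg/kg oral dose. Three mice were sampled per time point, out to 48 h, and plasma concentration–time curves were built. Cmax and its time, elimination half-life and AUC0-∞ were derived. Absolute oral bioavailability came from the oral AUC relative to the intravenous (1 mg/kg) AUC, after dose adjustment.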

[19] = Elimination half life in CD-1 mouse at 10 mg/kg, po by UPLC analysis; type: ADME, organism-based; details: in vivo, read-out: beta t1/2 (converted); how it was run: as §5
[20] = Elimination half life in CD-1 mouse at 1 mg/kg, iv administered as single dose by UPLC analysis; type: ADME, organism-based; details: in vivo, read-out: beta t1/2 (converted); how it was run: as §4
[21] = Clearance in CD-1 mouse at 1 mg/kg, iv administered as single dose by UPLC analysis; type: ADME, organism-based; details: in vivo; how it was run: as §4
[22] = Volume of distribution in CD-1 mouse at 1 mg/kg, iv administered as single dose by UPLC analysis; type: ADME, organism-based; details: in vivo; how it was run: as §4
Mus musculus [23] = test: Time at which plasma concentration stays above human recombinant MMP-13 Ki level in CD-1 mouse at 1 mg/kg, iv administered as single dose by UPLC analysis
[24] = Plasma concentration in CD-1 mouse at 1 mg/kg, iv administered as single dose after 2 mins by UPLC analysis; type: ADME, organism-based; how it was run: as §4
[25] = Plasma concentration in CD-1 mouse at 10 mg/kg, po after 48 hrs by UPLC analysis; details: in vivo
[26] = Oral bioavailability in CD-1 mouse at 10 mg/kg by UPLC analysis; type: ADME, organism-based; details: in vivo; how it was run: as §5

Sequence of 72 kDa type IV collagenase (Homo sapiens) (P08253 110-660 limits assumed): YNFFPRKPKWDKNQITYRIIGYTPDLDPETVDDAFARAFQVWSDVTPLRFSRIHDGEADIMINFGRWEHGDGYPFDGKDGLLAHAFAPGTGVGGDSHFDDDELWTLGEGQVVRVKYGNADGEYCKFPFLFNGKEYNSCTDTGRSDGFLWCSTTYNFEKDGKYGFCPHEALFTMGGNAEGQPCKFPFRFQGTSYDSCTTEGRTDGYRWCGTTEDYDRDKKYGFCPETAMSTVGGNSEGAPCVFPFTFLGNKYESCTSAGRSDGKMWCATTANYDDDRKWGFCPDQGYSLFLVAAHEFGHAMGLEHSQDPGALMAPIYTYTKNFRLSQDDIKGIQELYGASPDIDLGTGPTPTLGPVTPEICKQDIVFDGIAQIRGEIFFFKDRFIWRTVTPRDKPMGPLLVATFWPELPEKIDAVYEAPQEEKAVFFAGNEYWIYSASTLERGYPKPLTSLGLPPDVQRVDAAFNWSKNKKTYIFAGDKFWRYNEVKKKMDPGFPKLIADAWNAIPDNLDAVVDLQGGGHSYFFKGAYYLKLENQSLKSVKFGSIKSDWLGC
T2 sequence (P22894 whole entry, the tested form may be a part): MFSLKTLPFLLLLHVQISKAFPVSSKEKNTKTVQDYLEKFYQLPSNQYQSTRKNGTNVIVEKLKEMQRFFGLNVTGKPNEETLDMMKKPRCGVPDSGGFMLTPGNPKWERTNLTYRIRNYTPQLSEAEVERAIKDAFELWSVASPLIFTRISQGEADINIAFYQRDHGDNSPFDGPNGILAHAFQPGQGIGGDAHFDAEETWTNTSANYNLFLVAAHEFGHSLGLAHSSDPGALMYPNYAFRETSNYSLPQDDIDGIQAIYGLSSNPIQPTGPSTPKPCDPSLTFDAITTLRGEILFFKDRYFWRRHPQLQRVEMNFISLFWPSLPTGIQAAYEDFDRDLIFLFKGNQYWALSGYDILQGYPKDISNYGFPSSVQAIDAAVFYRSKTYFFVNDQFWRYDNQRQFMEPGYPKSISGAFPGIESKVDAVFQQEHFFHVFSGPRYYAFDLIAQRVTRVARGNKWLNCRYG
Sequence of MMP-8 (neutrophil collagenase) (P22894 whole entry, the tested form may be a part): as above
Sequence of Stromelysin-1 (Homo sapiens) (P08254 100-477 limits assumed): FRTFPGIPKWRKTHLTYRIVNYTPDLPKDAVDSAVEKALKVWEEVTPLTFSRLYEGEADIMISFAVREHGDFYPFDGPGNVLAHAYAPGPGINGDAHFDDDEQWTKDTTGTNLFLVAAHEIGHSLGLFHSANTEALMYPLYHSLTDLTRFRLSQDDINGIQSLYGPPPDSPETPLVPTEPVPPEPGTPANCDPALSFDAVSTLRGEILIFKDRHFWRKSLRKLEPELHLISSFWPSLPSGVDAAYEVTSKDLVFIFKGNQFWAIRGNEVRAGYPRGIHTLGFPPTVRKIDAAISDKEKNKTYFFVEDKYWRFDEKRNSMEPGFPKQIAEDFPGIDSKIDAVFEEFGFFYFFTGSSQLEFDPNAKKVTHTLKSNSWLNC
Sequence of Matrix metalloproteinase-9 (Homo sapiens) (P14780 whole entry, the tested form may be a part): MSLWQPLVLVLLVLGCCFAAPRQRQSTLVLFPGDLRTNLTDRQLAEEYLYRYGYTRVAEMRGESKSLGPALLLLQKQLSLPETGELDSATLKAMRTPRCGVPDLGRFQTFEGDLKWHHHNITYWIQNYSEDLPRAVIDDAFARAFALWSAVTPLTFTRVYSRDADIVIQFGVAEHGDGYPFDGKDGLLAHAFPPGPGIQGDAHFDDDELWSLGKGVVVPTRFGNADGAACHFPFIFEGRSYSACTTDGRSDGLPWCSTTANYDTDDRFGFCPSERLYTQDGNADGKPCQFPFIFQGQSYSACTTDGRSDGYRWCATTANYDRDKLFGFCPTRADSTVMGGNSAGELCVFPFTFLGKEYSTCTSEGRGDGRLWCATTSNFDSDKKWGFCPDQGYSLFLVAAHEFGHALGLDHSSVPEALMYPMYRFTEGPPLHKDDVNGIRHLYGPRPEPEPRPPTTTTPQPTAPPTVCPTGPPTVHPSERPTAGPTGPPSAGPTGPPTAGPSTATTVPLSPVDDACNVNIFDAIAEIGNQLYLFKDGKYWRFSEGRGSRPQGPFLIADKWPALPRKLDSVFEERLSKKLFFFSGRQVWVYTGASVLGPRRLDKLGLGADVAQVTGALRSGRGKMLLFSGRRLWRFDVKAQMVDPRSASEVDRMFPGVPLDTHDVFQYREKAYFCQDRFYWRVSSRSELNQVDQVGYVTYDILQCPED

Compound: O=C1COc2ccc(CNC(=O)c3cc(-c4ccccc4)n[nH]3)cc2N1
- inhibition (Collagenase 3 [1]): Active
- inhibition (INH) (Neutrophil collagenase [2]): Not Active

Compound: O=C1COc2ccc(CNC(=O)c3nc4sc(C5CCCCC5)cc4c(=O)[nH]3)cc2N1
- Ki (Neutrophil collagenase [3]): 3.3 nM
- inhibition [4]: 57%
- inhibition (Collagenase 3 [1]): > 50%
- Ki (Collagenase 3 [5]): 24.5 nM
- inhibition [6]: inactive
- inhibition [7]: inactive
- inhibition [8]: inactive
- inhibition [9]: inactive
- inhibition [10]: inactive
- inhibition [11]: inactive
- inhibition at 10 µM [12]: > 50%

Compound: O=C1COc2ccc(CNC(=O)c3nc4sc5c(c4c(=O)[nH]3)CCCCCC5)cc2N1
- Ki (Neutrophil collagenase [3]): 0.71 nM
- inhibition [13]: 14%
- inhibition (Collagenase 3 [1]): > 50%
- Ki (Collagenase 3 [5]): 0.59 nM
- inhibition [6]: inactive
- inhibition [7]: inactive
- inhibition [8]: inactive
- inhibition [9]: inactive
- inhibition [10]: inactive
- inhibition [11]: inactive
- inhibition at 10 µM [12]: > 50%

Compound: O=C1COc2ccc(CNC(=O)c3nc4scc(CCc5ccccc5)c4c(=O)[nH]3)cc2N1
- Ki (Neutrophil collagenase [3]): 6500 nM
- inhibition [13]: 4%
- inhibition (Collagenase 3 [1]): > 50%
- Ki (Collagenase 3 [5]): 190 nM
- inhibition [6]: inactive
- inhibition [7]: inactive
- inhibition [8]: inactive
- inhibition [9]: inactive
- inhibition [10]: inactive
- inhibition [11]: inactive
- inhibition at 10 µM [12]: > 50%

Compound: O=C1COc2ccc(CNC(=O)c3nc4scc(-c5ccc(C(F)(F)F)cc5)c4c(=O)[nH]3)cc2N1
- Ki (Neutrophil collagenase [3]): 8500 nM
- AUC(0-inf) [14]: 14.8 µM·h
- CL (Mus musculus [15]): 3%
- inhibition [13]: 1%
- inhibition (Collagenase 3 [1]): > 50%
- concentration at 24 h [16]: 62 nM
- AUC(0-inf) [17]: 6.92 µM·h
- Ki (Collagenase 3 [5]): 36 nM
- Cmax [18]: 400 nM
- half-life [19]: 17.5 h
- half-life [20]: 5.3 h
- clearance [21]: 2.2 mL/min/kg
- inhibition [6]: inactive
- Vd [22]: 1 L/kg
- inhibition [7]: inactive
- inhibition [8]: inactive
- Time (Mus musculus [23]): 24 h
- concentration at 2 min [24]: 4400 nM
- inhibition [9]: inactive
- inhibition [10]: inactive
- inhibition [11]: inactive
- inhibition at 10 µM [12]: > 50%
- Plasma concentration at 48 h [25]: 42 nM
- bioavailability [26]: 4.7%

Compound: O=C1COc2ccc(CNC(=O)c3cc(-c4ccsc4)n[nH]3)cc2N1
- inhibition (Collagenase 3 [1]): Active
- inhibition (INH) (Neutrophil collagenase [2]): Not Active

Compound: O=C1COc2ccc(CNC(=O)c3nc4scc(C5CCCCC5)c4c(=O)[nH]3)cc2N1
- Ki (Neutrophil collagenase [3]): 19 nM
- inhibition [13]: 14%
- inhibition (Collagenase 3 [1]): > 50%
- Ki (Collagenase 3 [5]): 0.47 nM
- inhibition [6]: inactive
- inhibition [7]: inactive
- inhibition [8]: inactive
- inhibition [9]: inactive
- inhibition [10]: inactive
- inhibition [11]: inactive
- inhibition at 10 µM [12]: > 50%

Compound: O=C1COc2ccc(CNC(=O)c3cc(-c4cccc5ccccc45)n[nH]3)cc2N1
- inhibition (Collagenase 3 [1]): Active
- inhibition (INH) (Neutrophil collagenase [2]): Not Active
